{"data": "Experimental data from different studies", "target": "Casein kinase I isoform gamma-1 (CSNK1G1, Homo sapiens, UniProt Q9HCP0)", "note": "Each line is one published result; the experiments were not run side by side."}
{"Compound": "c1cncc(-c2cccc(Nc3nccc(NC4CCCCC4)n3)c2)c1", "assay": "binding, competition with immobilised ligand", "setting": "10 µM", "remaining binding [%]": 89}
{"Compound": "N[C@@H]1CCN(c2nccc(-c3cnn4ncccc34)n2)C1", "assay": "binding", "setting": "1 µM", "remaining binding [%]": 100}
{"Compound": "CCC(=O)N[C@H]1CC[C@@H](C(=O)N(C)c2ccc(-c3nc4ccccc4o3)cc2)C1", "assay": "cell-free assay, competition with immobilised ligand", "setting": "1 µM", "remaining binding [%]": 90}
{"Compound": "C[C@@H]1CCN(c2nccc(-c3cnn4ncccc34)n2)C1", "assay": "binding", "setting": "1 µM", "remaining binding [%]": 87}
{"Compound": "COc1cnc(Nc2cccc(S(N)(=O)=O)c2)nc1N1CCN(c2ccccc2)C(=O)C1", "assay": "binding, competition with immobilised ligand", "setting": "1 µM", "remaining binding [%]": 100}
{"Compound": "O=C(c1ccc(Nc2ncc(Cl)c(-c3cc4ccccc4s3)n2)cc1)N1CCC(N2CCCC2)CC1", "assay": "binding, competition with immobilised ligand", "setting": "1 µM", "remaining binding [%]": 80}
{"Compound": "CNC(=O)[C@@H]1CC[C@@H](n2c(-c3ccc4cnccc4c3)nc3ccc(C(=O)NCc4cccc(C(N)=O)c4)cc32)C1", "assay": "binding, competition with immobilised ligand", "setting": "1 µM", "remaining binding [%]": 100}
{"Compound": "CO[C@@H](C)c1c(Nc2ccc([C@H](N(C)C(=O)C3CCS(=O)(=O)CC3)C(F)(F)F)cc2)cnc2cc(Cl)nn12", "assay": "cell-free assay, competition with immobilised ligand", "setting": "1 µM", "remaining binding [%]": 100}
{"Compound": "CN(CCCC(F)(F)F)c1nccc(-c2cnn3ncccc23)n1", "assay": "binding", "setting": "1 µM", "remaining binding [%]": 100}
{"Compound": "O=C(c1ccc(Nc2nccc(-c3cc4ccccc4s3)n2)cc1)N1CCC(N2CCCC2)CC1", "assay": "binding, competition with immobilised ligand", "setting": "1 µM", "remaining binding [%]": 88}
{"Compound": "O=C(NS(=O)(=O)c1ccc(NCC2CCOCC2)c([N+](=O)[O-])c1)c1ccc(N2CCN(Cc3ccc(C(F)(F)F)cc3-c3ccc(Cl)cc3)CC2)cc1Oc1cnc2[nH]ccc2c1", "assay": "cell-free assay, competition with immobilised ligand", "setting": "1 µM", "remaining binding [%]": 95}
{"Compound": "CN(c1nccc(-c2cnn3ncccc23)n1)C1CC1", "assay": "binding", "setting": "1 µM", "remaining binding [%]": 100}
{"Compound": "CC(=O)c1c(NS(C)(=O)=O)c2cc(-c3ccc(Cl)cc3)c(-c3ccc(Cl)cc3Cl)nc2n(C)c1=O", "assay": "cell-free assay, competition with immobilised ligand", "setting": "1 µM", "remaining binding [%]": 92}
{"Compound": "CN(C)c1ncc(F)c(-c2cnn3ncccc23)n1", "assay": "binding", "setting": "1 µM", "remaining binding [%]": 74}
{"Compound": "O=C(NCCCN1CCOCC1)c1ccc(Nc2nccc(-c3cc4ccccc4s3)n2)cc1", "assay": "binding, competition with immobilised ligand", "setting": "1 µM", "remaining binding [%]": 81}
{"Compound": "O=C(Nc1c[nH]nc1C(=O)NC1CCNCC1)c1cc(F)cc(F)c1", "assay": "binding, competition with immobilised ligand", "setting": "1 µM", "remaining binding [%]": 89}
{"Compound": "CN(C)c1ncnc(-c2ccc3nc(Nc4cc(CN5CCN(C(=O)CC(F)(F)F)CC5)ccn4)[nH]c3c2)c1Cl", "assay": "cell-free assay, competition with immobilised ligand", "setting": "1 µM", "remaining binding [%]": 76}
{"Compound": "CC1CCCN1c1nccc(-c2cnn3ncccc23)n1 (stereo not drawn)", "assay": "binding", "setting": "1 µM", "remaining binding [%]": 100}
